ChEMBL document CHEMBL3997810, “A Novel Potent Anticancer Compound Optimized from a Natural Oridonin Scaffold Induces Apoptosis and Cell Cycle Arrest through the Mitochondrial Pathway” (J Med Chem, 2017)
Active and inactive are the calls of the source. The calls are words filed in the database; no cut-off is given here.

Legend:
MGC-803 = assay: Antiproliferative activity against human MGC803 cells after 72 hrs by MTT assay; type: functional, cell-based; details: MGC-803, 72 h
In short: (§1)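 MGC-803 and MCF-7 cells grown in DMEM (MCF-7 with 1× NEAA); Bel-7402 and K562 grown in RPMI 1640; all media with 10% FBS. Cells seeded at 3500/well, pre-incubated 24 h, then exposed to compounds in fresh medium (DMSO ≤0.25%) for 72 h at 37 °C. MTT read-out at 570 nm. Quadruplicate wells, repeated three times; means ± SD (n = 3).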

K562 = assay: Antiproliferative activity against human K562 cells after 72 hrs by MTT assay; type: functional, cell-based; details: K562, 72 h; in short: as §1
[1] = Permeability from basolateral to apical side in human Caco2 cells at 100 uM after 5 mins by HPLC method; type: ADME, cell-based; details: caco-2, 5 min
BEL-7404 tumor cell line = assay: Antiproliferative activity against human Bel7404 cells after 48 hrs by MTT assay; type: functional, cell-based; details: BEL-7404, 48 h
In short: (§2)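 Colorimetric MTT assay. KB-3-1, NCI-H460 and Bel-7404 cells were seeded at 4000 cells/well; resistant KB/CP4, NCI-H460/MX20 and Bel-7404/CP20 were seeded at 7000 cells/well. Cells were pre-incubated 24 h at 37 °C, 5% CO2, then exposed to a compound concentration series for 48 h with DMSO ≤0.25%. Absorbance read at 570 nm. Quadruplicate wells, three repeats; means ± SD.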

[2] = Antiproliferative activity against human BEL7404/CP20 cells after 48 hrs by MTT assay; type: functional, cell-based; details: BEL7404/CP20, 48 h; in short: as §2
[3] = Selectivity ratio of IC50 for human L02 cells to IC50 for human Bel7402 cells
MCF7 [4] = assay: Cell cycle arrest in human MCF7 cells assessed as accumulation at G1 phase at 0.125 uM after 48 hrs by propidium iodide staining based flow cytometry (reference value: 49.77%); type: functional
In short: (§3)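 MCF-7 cells, 5 × 10^4 per well, seeded overnight, then exposed to 0.125–1 μM compound, or DMSO, for 48 h. Ethanol-fixed (70%, −20 °C, 12 h) and stained with PI/RNase at 37 °C for 30 min. Phase distribution determined by flow cytometry.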

MCF7 [5] = assay: Cell cycle arrest in human MCF7 cells assessed as accumulation at G2/M phase at 0.125 uM after 48 hrs by propidium iodide staining based flow cytometry (reference value: 13.05%); type: functional; in short: as §3
MCF7 [6] = assay: Cell cycle arrest in human MCF7 cells assessed as accumulation at S phase at 0.25 uM after 48 hrs by propidium iodide staining based flow cytometry (reference value: 37.18%); type: functional; in short: as §3
MCF7 [7] = assay: Cell cycle arrest in human MCF7 cells assessed as accumulation at G1 phase at 0.5 uM after 48 hrs by propidium iodide staining based flow cytometry (reference value: 49.77%); type: functional; in short: as §3
MCF7 [8] = assay: Cell cycle arrest in human MCF7 cells assessed as accumulation at G2/M phase at 0.5 uM after 48 hrs by propidium iodide staining based flow cytometry (reference value: 13.05%); type: functional; in short: as §3
MCF7 [9] = assay: Cell cycle arrest in human MCF7 cells assessed as accumulation at G1 phase at 1 uM after 48 hrs by propidium iodide staining based flow cytometry (reference value: 49.77%); type: functional; in short: as §3
MCF7 [10] = assay: Cell cycle arrest in human MCF7 cells assessed as accumulation at S phase at 1 uM after 48 hrs by propidium iodide staining based flow cytometry (reference value: 37.18%); type: functional; in short: as §3
Bel-7402 [11] = assay: Cell cycle arrest in human Bel7402 cells assessed as accumulation at G1 phase at 0.5 uM after 48 hrs by propidium iodide staining based flow cytometry (reference value: 34.61%); type: functional
Bel-7402 [12] = assay: Cell cycle arrest in human Bel7402 cells assessed as accumulation at G2/M phase at 2 uM after 48 hrs by propidium iodide staining based flow cytometry (reference value: 56.61%); type: functional
Bel-7402 [13] = assay: Cell cycle arrest in human Bel7402 cells assessed as accumulation at S phase at 4 uM after 48 hrs by propidium iodide staining based flow cytometry (reference value: 8.78%); type: functional
MCF7 [14] = assay: Downregulation of cdc2 protein expression in human MCF7 cells after 48 hrs by Western blot method; type: functional, cell-based
In short: (§4)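 MCF-7 cells exposed to 0–1 μM compound for 48 h, then lysed on ice. Lysate (20 μg protein) run on 8–12% SDS-PAGE and transferred to PVDF. Probed overnight at 4 °C with primary antibodies, then fluorescent secondaries. Band densities normalized to β-actin. Mean ± SD of three independent experiments.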

MCF7 [15] = assay: Induction of apoptosis in human MCF7 cells assessed as early apoptotic cells at 0.125 uM after 24 hrs by Annexin-V FITC/propidium iodide staining based flow cytometry (reference value: 2.65%); type: functional
MCF7 [16] = assay: Induction of apoptosis in human MCF7 cells assessed as early apoptotic cells at 0.25 uM after 24 hrs by Annexin-V FITC/propidium iodide staining based flow cytometry (reference value: 2.65%); type: functional
MCF7 [17] = assay: Induction of apoptosis in human MCF7 cells assessed as late apoptotic cells at 0.25 uM after 24 hrs by Annexin-V FITC/propidium iodide staining based flow cytometry (reference value: 0.255%); type: functional
MCF7 [18] = assay: Induction of apoptosis in human MCF7 cells assessed as live cells at 1 uM after 24 hrs by Annexin-V FITC/propidium iodide staining based flow cytometry (reference value: 97%); type: functional
MCF7 [19] = assay: Induction of apoptosis in human MCF7 cells assessed as early apoptotic cells at 1 uM after 24 hrs by Annexin-V FITC/propidium iodide staining based flow cytometry (reference value: 2.65%); type: functional
MCF7 [20] = assay: Induction of apoptosis in human MCF7 cells assessed as decrease in pro-caspase-3 to caspase-3 protein expression ratio after 48 hrs by Western blot method; type: functional, cell-based; in short: as §4
MCF7 [21] = assay: Induction of apoptosis in human MCF7 cells assessed as increase in caspase-9 protein expression up to 1 uM after 48 hrs by Western blot method; type: functional, cell-based
In short: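 MCF-7 cells were treated at 0, 0.125, 0.25, 0.5 or 1 μM for 48 h, washed in ice-cold PBS and lysed on ice for 20 min. Lysates were spun at 13,000 g, 4 °C. 20 μg protein was run on SDS-PAGE and blotted to PVDF, probed overnight at 4 °C with primary antibodies, then with fluorescent secondary antibodies. Band density was expressed relative to β-actin; three independent experiments.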

Mus musculus = assay: Cardiotoxicity in Balb/c nude mouse xenografted with human MCF7 cells assessed as morphological changes in heart at 20 mg/kg/day, iv for 4 weeks by hematoxylin and eosin staining based microscopic method; type: toxicity, organism-based; details: in vivo, 672 h
In short: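 Male BALB/c nude mice (6 weeks old) carrying subcutaneous MCF-7 xenografts (1 × 10^6 cells). Dosed iv 20 mg/kg daily for 28 days in 10% DMF/2% poloxamer/88% saline; six mice per group. Organs then fixed in 4% paraformaldehyde, paraffin-embedded, cut at 5 μm, stained with Harris hematoxylin and eosin-phloxine, and examined by light microscopy.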

[22] = Selectivity ratio of IC50 for human KB/CP4 cells to IC50 for human KB-3-1 cells

C=C1C(=O)[C@]23[C@H](OC(=O)/C=C/c4ccccc4)[C@H]1CC[C@H]2[C@]12C=CCC(C)(C)[C@H]1[C@H](O)[C@]3(O)OC2
IC50 (MGC-803): 1030 nM
IC50 (K562): 290 nM
permeability [1]: Permeable
IC50 (BEL-7404 tumor cell line): 5940 nM
IC50 [2]: 4730 nM
Ratio IC50 [3]: 4.07
Activity (MCF7 [4]): 49.27%
Activity (MCF7 [5]): 16.83%
Activity (MCF7 [6]): 33.9%
Activity (MCF7 [7]): 43.87%
Activity (MCF7 [8]): 24.23%
Activity (MCF7 [9]): 35.75%
Activity (MCF7 [10]): 30.01%
Activity (Bel-7402 [11]): 34.56%
Activity (Bel-7402 [12]): 58.07%
Activity (Bel-7402 [13]): 9.55%
Activity (MCF7 [14]): Dose-dependent effect
Activity (MCF7 [15]): 4.64%
Activity (MCF7 [16]): 8.29%
Activity (MCF7 [17]): 19.6%
Activity (MCF7 [18]): 31.2%
Activity (MCF7 [19]): 22.4%
Activity (MCF7 [20]): Dose-dependent effect
Activity (MCF7 [21]): Active
Activity (Mus musculus): Non-Toxic
Ratio IC50 [22]: <1
